Data set [1] in a line: Chemical stability of the compound in presence of snake venom phosphodiesterase after 30 mins by RP-HPLC analysis. It counts as physicochemical. To be noted: 0.5 h. The gist of the method:
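Each oligoribonucleotide (0.8 nmol) incubated with snake venom phosphodiesterase, a 3'-exonuclease (0.01 U), in 200 mM Tris–HCl pH 8.0 with 100 mM MgCl₂ at 37 °C for 5 and 30 min; mixtures analysed by RP-HPLC, remaining full-length RNA expressed as fraction of total RNA from chromatogram peak areas.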

Data set [2] addresses T1, Hepatocyte nuclear factor 4-alpha (Homo sapiens) (UniProt P41235).
T1 sequence (whole entry): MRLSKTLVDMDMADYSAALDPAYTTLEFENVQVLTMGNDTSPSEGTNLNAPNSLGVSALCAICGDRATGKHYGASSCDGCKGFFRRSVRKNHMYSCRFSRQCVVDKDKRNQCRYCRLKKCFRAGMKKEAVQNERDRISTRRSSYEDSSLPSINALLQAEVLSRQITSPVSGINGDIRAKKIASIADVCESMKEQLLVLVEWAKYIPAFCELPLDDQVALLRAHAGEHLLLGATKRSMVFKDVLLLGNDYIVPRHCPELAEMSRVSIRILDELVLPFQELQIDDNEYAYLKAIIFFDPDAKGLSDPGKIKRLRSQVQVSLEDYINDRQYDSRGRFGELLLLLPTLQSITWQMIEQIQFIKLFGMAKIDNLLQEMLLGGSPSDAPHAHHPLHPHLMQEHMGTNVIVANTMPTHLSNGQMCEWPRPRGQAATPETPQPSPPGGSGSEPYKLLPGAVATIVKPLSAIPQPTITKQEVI
Description: Inhibition of HNF4alpha mRNA expression in human HepG2 cells after 24 hrs by real-time RT-PCR.

The target of data set [3] is T1, Hepatocyte nuclear factor 4-alpha (Homo sapiens). Description: Inhibition of HNF4alpha mRNA expression in human HepG2 cells after 24 hrs by RT-PCR analysis. The settings on record: in the assay text read “after 48 hrs” for “after 24 hrs”. Format: cell-based. In a few lines: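 HepG2 cells were grown in DMEM with 5% FBS at 37 °C and transfected with siRNA using a transfection reagent. After 24 h at 37 °C, the medium was changed to DMEM with 10% FBS and cells were incubated a further 24 h. Total RNA was reverse-transcribed for real-time PCR (40 cycles). HNF4α mRNA was normalized to GAPDH by ΔΔCt and expressed relative to nonsense control siRNA, using the mean Ct of duplicate PCRs from independent cells.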

SMILES strings stand for the structures. Active and inactive are the calls of the source. The calls are words filed in the database; no cut-off is given here.

As for `NCCN(CCN)CCNC(=O)Cc1cn([C@H]2C[C@H](OP(=O)(O)OC[C@H]3O[C@@H](n4cc(CC(=O)NCCN(CCN)CCN)c(=O)[nH]c4=O)C[C@@H]3O)[C@@H](COP(=O)(O)O[C@@H]3[C@H](O)[C@@H](COP(=O)(O)O[C@H]4[C@@H](O)[C@H](n5cnc6c(N)ncnc65)O[C@@H]4COP(=O)(O)O[C@H]4[C@@H](O)[C@H](n5ccc(N)nc5=O)O[C@@H]4COP(=O)(O)O[C@H]4[C@@H](O)[C@H](n5cnc6c(N)ncnc65)O[C@@H]4COP(=O)(O)O[C@@H]4[C@H](O)[C@@H](COP(=O)(O)O[C@@H]5[C@H](O)[C@@H](COP(=O)(O)O[C@H]6[C@@H](O)[C@H](n7ccc(=O)[nH]c7=O)O[C@@H]6COP(=O)(O)O[C@@H]6[C@H](O)[C@@H](COP(=O)(O)O[C@@H]7[C@H](O)[C@@H](COP(=O)(O)O[C@H]8[C@@H](O)[C@H](n9ccc(=O)[nH]c9=O)O[C@@H]8COP(=O)(O)O[C@@H]8[C@H](O)[C@@H](COP(=O)(O)O[C@H]9[C@@H](O)[C@H](n%10ccc(N)nc%10=O)O[C@@H]9COP(=O)(O)O[C@@H]9[C@H](O)[C@@H](COP(=O)(O)O[C@H]%10[C@@H](O)[C@H](n%11ccc(=O)[nH]c%11=O)O[C@@H]%10COP(=O)(O)O[C@@H]%10[C@H](O)[C@@H](COP(=O)(O)O[C@H]%11[C@@H](O)[C@H](n%12cnc%13c(N)ncnc%13%12)O[C@@H]%11COP(=O)(O)O[C@H]%11[C@@H](O)[C@H](n%12ccc(N)nc%12=O)O[C@@H]%11COP(=O)(O)O[C@@H]%11[C@H](O)[C@@H](COP(=O)(O)O[C@H]%12[C@@H](O)[C@H](n%13cnc%14c(=O)[nH]c(N)nc%14%13)O[C@@H]%12COP(=O)(O)O)O[C@H]%11n%11cnc%12c(=O)[nH]c(N)nc%12%11)O[C@H]%10n%10cnc%11c(=O)[nH]c(N)nc%11%10)O[C@H]9n9cnc%10c(=O)[nH]c(N)nc%109)O[C@H]8n8cnc9c(=O)[nH]c(N)nc98)O[C@H]7n7cnc8c(=O)[nH]c(N)nc87)O[C@H]6n6cnc7c(=O)[nH]c(N)nc76)O[C@H]5n5cnc6c(=O)[nH]c(N)nc65)O[C@H]4n4cnc5c(=O)[nH]c(N)nc54)O[C@H]3n3cnc4c(N)ncnc43)O2)c(=O)[nH]c1=O`, in data set [1], the Stability result is reported as “Stable”. For the same molecule, the result in data set [2] and in data set [3] was Active.
In the case of `Cc1cn([C@H]2C[C@H](OP(=O)(O)OC[C@H]3O[C@@H](n4cc(CC(=O)NCCN(CCN)CCN)c(=O)[nH]c4=O)C[C@@H]3O)[C@@H](COP(=O)(O)O[C@@H]3[C@H](O)[C@@H](COP(=O)(O)O[C@H]4[C@@H](O)[C@H](n5cnc6c(N)ncnc65)O[C@@H]4COP(=O)(O)O[C@H]4[C@@H](O)[C@H](n5ccc(N)nc5=O)O[C@@H]4COP(=O)(O)O[C@H]4[C@@H](O)[C@H](n5cnc6c(N)ncnc65)O[C@@H]4COP(=O)(O)O[C@@H]4[C@H](O)[C@@H](COP(=O)(O)O[C@@H]5[C@H](O)[C@@H](COP(=O)(O)O[C@H]6[C@@H](O)[C@H](n7ccc(=O)[nH]c7=O)O[C@@H]6COP(=O)(O)O[C@@H]6[C@H](O)[C@@H](COP(=O)(O)O[C@@H]7[C@H](O)[C@@H](COP(=O)(O)O[C@H]8[C@@H](O)[C@H](n9ccc(=O)[nH]c9=O)O[C@@H]8COP(=O)(O)O[C@@H]8[C@H](O)[C@@H](COP(=O)(O)O[C@H]9[C@@H](O)[C@H](n%10ccc(N)nc%10=O)O[C@@H]9COP(=O)(O)O[C@@H]9[C@H](O)[C@@H](COP(=O)(O)O[C@H]%10[C@@H](O)[C@H](n%11ccc(=O)[nH]c%11=O)O[C@@H]%10COP(=O)(O)O[C@@H]%10[C@H](O)[C@@H](COP(=O)(O)O[C@H]%11[C@@H](O)[C@H](n%12cnc%13c(N)ncnc%13%12)O[C@@H]%11COP(=O)(O)O[C@H]%11[C@@H](O)[C@H](n%12ccc(N)nc%12=O)O[C@@H]%11COP(=O)(O)O[C@@H]%11[C@H](O)[C@@H](COP(=O)(O)O[C@H]%12[C@@H](O)[C@H](n%13cnc%14c(=O)[nH]c(N)nc%14%13)O[C@@H]%12COP(=O)(O)O)O[C@H]%11n%11cnc%12c(=O)[nH]c(N)nc%12%11)O[C@H]%10n%10cnc%11c(=O)[nH]c(N)nc%11%10)O[C@H]9n9cnc%10c(=O)[nH]c(N)nc%109)O[C@H]8n8cnc9c(=O)[nH]c(N)nc98)O[C@H]7n7cnc8c(=O)[nH]c(N)nc87)O[C@H]6n6cnc7c(=O)[nH]c(N)nc76)O[C@H]5n5cnc6c(=O)[nH]c(N)nc65)O[C@H]4n4cnc5c(=O)[nH]c(N)nc54)O[C@H]3n3cnc4c(N)ncnc43)O2)c(=O)[nH]c1=O`, the Stability result in data set [1] was “Stable”. The outcome in data set [2] and in data set [3] was Active.

The values are drawn from ChEMBL document CHEMBL1641468, “Synthesis of modified siRNA bearing C-5 polyamine-substituted pyrimidine nucleoside in their 3'-overhang regions and its RNAi activity” (Bioorg Med Chem Lett, 2011).
